Calls of active or inactive are those of the source. The calls are words filed in the database; no cut-off is given here.
Tests used:
[1] = biological target: T1, Adenosine receptor A3 (Homo sapiens) (UniProt P0DMS8); test: Antagonist activity at human adenosine A3 receptor expressed in CHO cells assessed as inhibition of forskolin-stimulated cAMP production at 10 uM relative to (2S,3S,4R,5R)-5-(6-(3-iodobenzylamino)-9H-purin-9-yl)-3,4-dihydroxy-N-methyl-tetrahydrothiophene-2-carboxamide; type: functional, cell-based; parameters: scale not given: the % may be the effect or the level left
T1 sequence (whole entry): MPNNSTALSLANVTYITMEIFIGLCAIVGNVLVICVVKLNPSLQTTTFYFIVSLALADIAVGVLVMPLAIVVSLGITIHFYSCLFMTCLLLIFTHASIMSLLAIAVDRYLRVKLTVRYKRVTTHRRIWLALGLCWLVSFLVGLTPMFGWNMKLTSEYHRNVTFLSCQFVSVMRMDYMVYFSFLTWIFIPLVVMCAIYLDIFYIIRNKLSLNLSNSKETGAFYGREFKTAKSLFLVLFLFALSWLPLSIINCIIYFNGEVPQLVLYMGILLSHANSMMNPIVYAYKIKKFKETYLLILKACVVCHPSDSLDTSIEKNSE
Procedure, shortened: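 CHO cells stably expressing human A3 AR; forskolin-stimulated cAMP production measured with test compound at 10 μM; response given as mean percentage of a full A3 agonist's effect, n = 1–3.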

[2] = biological target: T2, Adenosine receptor A3 (Homo sapiens, UniProt P0DMS8); test: Displacement of [125I]I-AB-MECA from human adenosine A3 receptor expressed in CHO cells; type: cell-based
T2 sequence (P0DMS8 whole entry): T1 sequence (whole entry)

[3] = biological target: T3, Adenosine receptor A3 (Rattus norvegicus, UniProt P28647); test: Displacement of [125I]I-AB-MECA from rat adenosine A3 receptor expressed in CHO cells; type: cell-based
T3 sequence (P28647 whole entry): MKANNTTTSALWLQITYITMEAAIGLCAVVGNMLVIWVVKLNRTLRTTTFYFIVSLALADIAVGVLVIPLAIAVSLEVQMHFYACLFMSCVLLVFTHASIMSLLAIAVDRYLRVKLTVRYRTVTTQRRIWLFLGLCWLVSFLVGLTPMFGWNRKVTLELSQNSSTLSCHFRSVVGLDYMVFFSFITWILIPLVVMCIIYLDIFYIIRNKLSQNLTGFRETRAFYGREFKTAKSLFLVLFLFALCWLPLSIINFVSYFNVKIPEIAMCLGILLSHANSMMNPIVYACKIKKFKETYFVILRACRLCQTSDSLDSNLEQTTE

[4] = biological target: T4, Adenosine receptor A1 (Homo sapiens, UniProt P30542); test: Displacement of [3H]CCPA from human adenosine A1 receptor expressed in CHO cells; type: cell-based
T4 sequence (P30542 whole entry): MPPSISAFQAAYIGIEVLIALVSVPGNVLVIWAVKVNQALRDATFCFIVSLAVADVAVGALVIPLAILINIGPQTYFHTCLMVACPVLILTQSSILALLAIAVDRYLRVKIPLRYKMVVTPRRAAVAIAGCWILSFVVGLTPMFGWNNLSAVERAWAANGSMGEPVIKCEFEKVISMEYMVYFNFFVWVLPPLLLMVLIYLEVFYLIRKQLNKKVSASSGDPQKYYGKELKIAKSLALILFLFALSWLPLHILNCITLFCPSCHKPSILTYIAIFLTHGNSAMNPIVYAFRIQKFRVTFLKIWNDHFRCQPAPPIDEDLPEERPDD

[5] = biological target: T1, Adenosine receptor A3 (Homo sapiens); test: Displacement of [125I]I-AB-MECA from human adenosine A3 receptor expressed in CHO cells at 10 uM; type: cell-based
Procedure, shortened: (§1)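 Membranes (20 μg protein) from CHO cells stably expressing human or rat A3 AR were incubated with 0.5 nM [125I]I-AB-MECA and increasing ligand concentrations in 50 mM Tris-HCl pH 7.4 with 10 mM MgCl2 for 60 min at 25 °C. Nonspecific binding was set with 10 μM NECA. Filtration through GF/B, washed ×3 with ice-cold buffer, γ-counting.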

[6] = biological target: T5, Adenosine receptor A1 (Homo sapiens) (UniProt P30542); test: Displacement of [3H]CCPA from human adenosine A1 receptor expressed in CHO cells at 10 uM; type: cell-based
T5 sequence (whole entry): T4 sequence (P30542 whole entry)
Procedure, shortened: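 Human A1 AR CHO membranes (40 μg/tube) were incubated with 1 nM [3H]CCPA in 50 mM Tris-HCl pH 7.4 with 10 mM MgCl2 for 60 min at 25 °C; 10 μM NECA defined nonspecific binding; GF/B filtration.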

[7] = biological target: Adenosine receptor A2a (Homo sapiens) (UniProt P29274); test: Displacement of [3H]CGS-21680 from human adenosine A2A receptor expressed in HEK293 cells at 10 uM; type: cell-based
Procedure, shortened: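 Human A2A AR HEK-293 membranes (20 μg/tube) with [3H]CGS21680 in 50 mM Tris-HCl pH 7.4 with 10 mM MgCl2, 60 min at 25 °C; nonspecific binding with 10 μM NECA; GF/B filtration.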

[8] = biological target: T6, Adenosine receptor A2b (Homo sapiens) (UniProt P29275); test: Agonist activity at human adenosine A2B receptor by cAMP assay; type: functional
T6 sequence (whole entry): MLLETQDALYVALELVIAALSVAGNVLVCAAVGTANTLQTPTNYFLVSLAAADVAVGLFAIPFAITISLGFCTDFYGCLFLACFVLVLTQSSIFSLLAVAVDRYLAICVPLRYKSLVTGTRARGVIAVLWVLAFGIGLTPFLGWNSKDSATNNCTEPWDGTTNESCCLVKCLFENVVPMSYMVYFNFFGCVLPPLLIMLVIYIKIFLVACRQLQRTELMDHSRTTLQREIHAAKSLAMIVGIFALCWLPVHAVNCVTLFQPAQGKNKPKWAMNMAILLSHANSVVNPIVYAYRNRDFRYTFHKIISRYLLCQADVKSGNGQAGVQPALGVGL

[9] = biological target: T6, Adenosine receptor A2b (Homo sapiens); test: Antagonist activity at human adenosine A2B receptor by cAMP assay; type: functional
[10] = biological target: T7, Adenosine receptor A3 (Rattus norvegicus) (UniProt P28647); test: Displacement of [125I]I-AB-MECA from rat adenosine A3 receptor expressed in CHO cells at 10 uM; type: cell-based; procedure, shortened: as §1
T7 sequence (whole entry): T3 sequence (P28647 whole entry)

Chain of Adenosine receptor A2a (Homo sapiens) (P29274 whole entry): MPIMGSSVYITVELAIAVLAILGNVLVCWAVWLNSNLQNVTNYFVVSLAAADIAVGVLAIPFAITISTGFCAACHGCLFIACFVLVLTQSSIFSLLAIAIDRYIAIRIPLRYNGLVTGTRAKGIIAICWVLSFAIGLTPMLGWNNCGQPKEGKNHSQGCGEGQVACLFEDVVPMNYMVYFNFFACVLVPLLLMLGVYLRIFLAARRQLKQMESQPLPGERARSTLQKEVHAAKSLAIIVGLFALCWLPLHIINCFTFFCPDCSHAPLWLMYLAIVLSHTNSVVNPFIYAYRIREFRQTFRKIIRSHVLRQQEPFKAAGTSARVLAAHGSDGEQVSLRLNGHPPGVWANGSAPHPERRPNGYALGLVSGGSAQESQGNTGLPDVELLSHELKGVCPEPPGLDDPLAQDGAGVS

| SMILES | Activity [1] | Ki [3] [nM] | other results |
| --- | --- | --- | --- |
| CNC(=O)[C@H]1S[C@@H](n2cnc3c(NCc4cccc(I)c4)ncnc32)[C@H](O)[C@@H]1O | Active | 1.86 | Ki [2]: 0.25 nM; Ki [4]: 17.3 nM |
| CNc1nc(Cl)nc2c1ncn2[C@@H]1SC[C@@H](O)[C@H]1O | < 10% |  |  |
| O[C@@H]1[C@H](O)CS[C@H]1n1cnc2c(NCc3cccc(Cl)c3)nc(Cl)nc21 | < 10% |  |  |
| O[C@H]1[C@@H](O)CS[C@@H]1n1cnc2c(NCc3cccc(I)c3)nc(Cl)nc21 | < 10% |  | inhibition [5]: 18.4%; inhibition [6]: -8%; inhibition [7]: -0.95% |
| O[C@@H]1[C@H](O)CS[C@H]1n1cnc2c(NCc3cccc(I)c3)nc(Cl)nc21 | < 10% |  | Activity [8]: inactive; Activity [9]: inactive |
| O[C@@H]1[C@H](O)CS[C@H]1n1cnc2c(NCc3cccc(Cl)c3)ncnc21 | < 10% | 17 |  |
| O[C@@H]1[C@H](O)CS[C@H]1n1cnc2c(NCc3cccc(F)c3)nc(Cl)nc21 | < 10% |  |  |
| O[C@@H]1[C@H](O)CS[C@H]1n1cnc2c(NCc3cccc(I)c3)ncnc21 | < 10% |  |  |
| O[C@@H]1[C@H](O)CS[C@H]1n1cnc2c(NCc3cccc(Br)c3)ncnc21 | < 10% | 6.3 |  |
| CNc1ncnc2c1ncn2[C@@H]1SC[C@@H](O)[C@H]1O | < 10% |  | inhibition [10]: 28%; Ki [2]: 4.8 nM; inhibition [7]: 22%; Ki [4]: 1070 nM |
| O[C@H]1[C@@H](O)CS[C@@H]1n1cnc2c(NCc3cccc(Br)c3)nc(Cl)nc21 | < 10% |  | inhibition [5]: 12.6%; inhibition [6]: 6.1%; inhibition [7]: 45.7% |
| O[C@@H]1[C@H](O)CS[C@H]1n1cnc2c(NCc3cccc(F)c3)ncnc21 | < 10% | 98 |  |
| O[C@@H]1[C@H](O)CS[C@H]1n1cnc2c(NCc3cccc(Br)c3)nc(Cl)nc21 | < 10% |  |  |
